Source: ChEMBL document CHEMBL4828701, “An Integrated Strategy for the Detection, Dereplication, and Identification of DNA-Binding Biomolecules from Complex Natural Product Mixtures” (J Nat Prod, 2021)
Calls of active or inactive are those of the source. No cut-off for these calls is given here.

Assays:
[1] = tested on: HCC1937; test: Antiproliferative activity against human HCC1937 assessed as cell growth inhibition after 48 hrs by SRB assay; type: functional
Outline: (§1)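 HCC1937, HCC70 and SJCRH30 cells in RPMI-1640 with 10% FBS and 50 μg/mL gentamicin, 37 °C, 5% CO2, used within 4 months of thaw. Plated cells adhered overnight before 48 h compound exposure (DMSO 0.5% v/v final). Read-out was SRB, with GI50 by nonlinear regression from 3 or 4 experiments ±SEM.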

[2] = tested on: MDA-MB-453; test: Antiproliferative activity against human MDA-MB-453 assessed as cell growth inhibition after 48 hrs by SRB assay; type: functional
Outline: (§2)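 MDA-MB-231 and MDA-MB-453 cells in modified IMEM with 5% FBS and 30 μg/mL gentamicin, 37 °C, 5% CO2, used within 4 months of thaw. After overnight adherence, cells had 48 h compound treatment (DMSO 0.5% v/v final). Growth was read by SRB assay, with GI50 from nonlinear regression as the mean of 3 or 4 experiments ±SEM.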

[3] = tested on: MDA-MB-231; test: Antiproliferative activity against human MDA-MB-231 assessed as cell growth inhibition after 48 hrs by SRB assay; type: functional; settings: for CC50: read-out: LC50 (the source's name); outline: as §2
[4] = tested on: A673; test: Antiproliferative activity against human A673 assessed as cell growth inhibition after 48 hrs by SRB assay; type: functional; settings: for CC50: read-out: LC50 (the source's name)
Outline: (§3)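 A-673 and HCC1806 cells in RPMI-1640 with 5% FBS, 37 °C, 5% CO2, used within 4 months of thaw. Cells were plated and left overnight, then exposed to compounds in DMSO (0.5% v/v final) for 48 h. SRB staining followed, with GI50 fitted by nonlinear regression, as the mean of 3 or 4 experiments ±SEM.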

[5] = tested on: SJRH30; test: Antiproliferative activity against human SJRH30 assessed as cell growth inhibition after 48 hrs by SRB assay; type: functional; outline: as §1
[6] = tested on: HCC1806; test: Antiproliferative activity against human HCC1806 assessed as cell growth inhibition after 48 hrs by SRB assay; type: functional; settings: for CC50: read-out: LC50 (the source's name); outline: as §3
[7] = tested on: HCC70; test: Antiproliferative activity against human HCC70 assessed as cell growth inhibition after 48 hrs by SRB assay; type: functional; settings: for CC50: read-out: LC50 (the source's name); outline: as §1
[8] = Aqueous solubility of the compound; settings: buffer
[9] = tested on: Salmon testes DNA; test: Binding affinity to salmon DNA groove measured after 30 mins by UV based spectroscopic method; type: nucleic-acid assay; settings: Salmo salar
Outline: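 Compounds (typically 5–50 μg) in 200 μL water/MeOH were added to 400 μL salmon sperm DNA stock (1 mg/mL in 10 mM Tris, 1 mM EDTA, pH 8.0, 15% glycerol) and incubated 30 min at room temperature. Samples were ultrafiltered (100 kDa, 5000g, 10 °C), and filtrate peak areas (UV 254 nm, LC-PDA-MS/MS) were compared with no-DNA buffer controls.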

[10] = tested on: Salmon testes DNA; test: Covalent binding affinity to salmon DNA measured after 30 mins by UV based spectroscopic method; type: nucleic-acid assay; settings: Salmo salar
Outline: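 After 30 min room-temperature incubation with salmon sperm DNA in TE/15% glycerol buffer and 100 kDa ultrafiltration, retained complexes were washed with 30% MeOH (3× 5000g, 10 °C). Ligands were then released with 95% MeOH/1% formic acid for 20 min, refiltered, dried, taken up in MeOH, and analysed by LC-PDA-MS/MS against no-DNA controls.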

SMILES	GI50 [1] [µM]	TGI [1] [µM]	GI50 [2] [µM]	TGI [2] [µM]	GI50 [3] [µM]	TGI [3] [µM]	CC50 [3] [µM]	GI50 [4] [µM]	TGI [4] [µM]	CC50 [4] [µM]	GI50 [5] [µM]	TGI [5] [µM]	GI50 [6] [µM]	TGI [6] [µM]	CC50 [6] [µM]	GI50 [7] [µM]	TGI [7] [µM]	CC50 [7] [µM]	solubility [8]	other results
COc1ccc2cc1Oc1ccc(cc1)C[C@H]1c3c(cc4c(c3Oc3cc5c(cc3OC)CCN(C)[C@@H]5C2)OCO4)CCN1C [CEPHARANTHINE]	6	14	5.5	7.8	5.3	7.7	12	4.5	5.8	7.5	3.8	5.7	7.2	12	19	5.8	9.6	17		
COc1cc2c(cc1O)[C@@H](Cc1ccc(O)c(Oc3ccc(C[C@@H]4c5cc(OC)c(OC)cc5CCN4C)cc3)c1)N(C)CC2 [DARUISOLINE]	6.9	11	9	14	13	19	30	9.2	13	19	3.7	6	17	27	41	8.8	13	19		
COc1ccc2cc1Oc1ccc(cc1)C[C@H]1c3cc(c(OC)cc3CCN1C)Oc1c(OC)c(OC)cc3c1[C@H](C2)N(C)CC3 [FANCHININ]	4.2	10	3.3	4.8	5	7.4	12	4	6	8.9	3	4.3	5.1	8.5	15	3.4	5.9	11		
NC[C@@H]1O[C@H](O[C@H]2[C@@H](O)[C@H](O[C@@H]3[C@@H](O)[C@H](N)C[C@H](N)[C@H]3O[C@H]3O[C@H](CN)[C@@H](O)[C@H](O)[C@H]3N)O[C@@H]2CO)[C@H](N)[C@@H](O)[C@@H]1O [FRAMYCETIN]																			Soluble	Activity [9]: Active
CN(C)CCN(Cc1cccs1)c1ccccn1 [METHAPYRILENE]																			Insoluble	
Cc1c2ccncc2c(C)c2c1[nH]c1ccccc12 [ELLIPTECINE]																			Insoluble	
N[C@@H](Cc1ccc(N(CCCl)CCCl)cc1)C(=O)O [MELPHALAN]																			Insoluble	Activity [10]: Active
Nc1c2ccccc2nc2ccccc12 [AMINACRINE]																			Insoluble	
O=NN(CCCl)C(=O)NCCCl [CARMUSTINE]																			Insoluble	Activity [10]: Active
